SENP6 block – SENP6 protease inhibitors, primary screen, biochemical, luminescence, uHTS; Sentrin-specific protease 6 (Homo sapiens), Q9GZR1; Recombinant SENP6 catalytic domain, aminoluciferin luminescence; inhibition, % at 10 µM; actives 1.8% (n = 330,000); AID 2599, 2010;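 active = inhibition above about 50% at the single tested dose, limit read from the data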;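 also: plate controls were DMSO wells with enzyme for no effect and DMSO wells lacking enzyme for full effect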
SENP1 inh – human SENP1 catalytic domain inhibitors, primary screen, biochemical, FRET, uHTS. Sentrin-specific protease 1 (Homo sapiens), Q9P0U3. recombinant SENP1 catalytic domain, CyPet-SUMO1-YPet FRET cleavage. inhibition, % at 10 µM. actives 0.21% (n = 360,000). AID 624204, 2012;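 active = inhibition at least 30% at 10 µM, raw YFP signal under a set limit, fluorescence ratio 0.5 to 1.5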;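 also: 0% = enzyme with DMSO and 100% = no enzyme wells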
Target sequence (Q9P0U3 419-644 limits assumed): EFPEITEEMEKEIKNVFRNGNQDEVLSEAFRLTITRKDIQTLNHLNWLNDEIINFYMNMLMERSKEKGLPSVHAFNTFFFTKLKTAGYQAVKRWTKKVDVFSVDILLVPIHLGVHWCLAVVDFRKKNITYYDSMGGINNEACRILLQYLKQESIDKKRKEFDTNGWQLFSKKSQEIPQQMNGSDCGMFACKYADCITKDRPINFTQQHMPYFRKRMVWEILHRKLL
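Material – human SENP1 catalytic domain · Input – SENP1 enzyme, 20 pM final · Compound dosing – single concentration of 10 µM compound, 0.5% DMSO final · Timing – enzyme reaction for 50 min at room temperature, dark · Measured by – FRET fluorescence in CFP and YFP emission channels · Control set – no-enzyme wells low, DMSO-plus-enzyme wells high control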
SENP7 inh – SENP7 protease inhibitors, primary screen, biochemical, luminescence, uHTS | Sentrin-specific protease 7 (Homo sapiens), Q9BQF6 | inhibition, % at 5 µM | actives 1.5% (n = 330,000) | recombinant SENP7, Z-RLRGG-aminoluciferin luminescence, 40 min;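 active = inhibition above about 50% at the single test dose, limit read from the data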;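 also: plate controls were DMSO with enzyme for no effect and no enzyme buffer wells for full effect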
Target sequence (Q9BQF6 706-1050 limits assumed): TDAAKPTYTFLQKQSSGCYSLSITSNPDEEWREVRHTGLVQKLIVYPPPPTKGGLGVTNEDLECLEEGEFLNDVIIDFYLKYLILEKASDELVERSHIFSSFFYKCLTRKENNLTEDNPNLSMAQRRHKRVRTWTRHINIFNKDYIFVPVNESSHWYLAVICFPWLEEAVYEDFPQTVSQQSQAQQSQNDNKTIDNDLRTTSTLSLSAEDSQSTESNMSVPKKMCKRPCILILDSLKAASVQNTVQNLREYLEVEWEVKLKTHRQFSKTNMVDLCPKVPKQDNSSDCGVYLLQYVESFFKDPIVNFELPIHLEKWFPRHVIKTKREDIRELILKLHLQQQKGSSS
SENP8 block-1 – human SENP8 protease inhibitors, primary screen, biochemical, fluorescence, Nedd8 protein substrate, uHTS. Sentrin-specific protease 8 (Homo sapiens), Q96LD8. recombinant SENP8. inhibition, % at 20 µM. actives 0.64% (n = 360,000); in the data active = inhibition mostly above about 40%, no sharp cut-off; inactive = mostly below about 27%
SENP8 block-2 – SENP8 protease inhibitors, primary screen, biochemical, luminescence; Sentrin-specific protease 8 (Homo sapiens), Q96LD8; purified SENP8, Z-RLRGG-aminoluciferin cleavage; inhibition, % at 10 µM; actives 1.2% (n = 330,000); AID 2540, 2010; in the data active = inhibition above about 50%
Numbers without * were called inactive; x = no result shown. Compounds with a hit are over-represented: about 2.5% of the library has one in this group of screens.

SMILES	SENP6 block	SENP1 inh	SENP7 inh	SENP8 block-1	SENP8 block-2
O=C(COC(=O)C12CC3CC(CC(Br)(C3)C1)C2)N1CCOCC1	-16	0	0	20	9
NC(=S)N=Nc1c(O)[nH]c2c(Br)cc(Br)cc12	-23	6	-8	52*	-9
CC1(c2nnnn2-c2ccc3c(c2)OCCO3)CCC(=O)N1C1CCN(Cc2ccccc2)CC1 (centres undefined)	x	-3	x	4	x
COc1ccc(CCC(=O)NC(C)c2ccccc2)cc1OC (centres undefined)	-10	0	5	4	3
CC(=O)Nc1ccc(/C=C2\Sc3ccccc3C2=O)cc1	67*	-38	83*	-96	46
COC(=O)CCN1CCc2cc(N=Nc3ccc([N+](=O)[O-])cc3)ccc21	-23	3	80*	29	-22
CN(NS(=O)(=O)c1ccc(Cl)cc1)c1ncc(C(F)(F)F)cc1Cl	-2	0	-10	13	-10
CCOC(=O)C(C(=O)OCC)c1cc(Br)c2noc3c2c1C(=O)c1ccccc1-3	65*	-22	23	87*	22
Cc1cccc(NC(=S)N=Nc2c(O)[nH]c3ccccc23)c1	-3	7	6	42*	3
COC1=C(Br)C(=O)c2nc(C)ccc2C1=O	x	7	x	86*	x
COc1ccc(/C=C2/C(=O)N(c3ccccc3)N=C2C)cc1	39	2	47	91*	11
COc1cc(/C=C2\SC(N)=NC2=O)ccc1O	-10	40*	-3	-50	1
Cc1c(Cc2ccccc2)[n+](=O)c2ccccc2n1[O-]	x	-2	x	10	x
CCCCC(=Nc1ccc(N)cc1)C1=C(O)C(C(=O)OC)C(C)(C)CC1=O (centres undefined)	14	48*	6	54*	-2
CCc1ccccc1NS(=O)(=O)Cc1ccccc1	6	1	11	1	-16
COc1ccc(N2CCN(C(=O)c3ccc(C)c(Cl)c3)CC2)cc1	9	5	0	40*	5
CC(=O)Nc1cccc(NC(=O)CCNC(=O)c2ccccc2)c1	x	2	x	19	x
O=[N+]([O-])c1ccc(CSc2nc3ccccc3[nH]2)cc1	58*	2	61*	18	34
COC(=O)c1sccc1S(=O)(=O)Nc1ccc(C(O)(C(F)(F)F)C(F)(F)F)cc1	x	1	x	1	x
COc1cc(/C=C2\N=C3CCCCCN3C2=O)ccc1O	-26	37*	-15	-10	-5
Cc1ccc(C(C)C)c(OCc2nn(CC(=O)c3ccc(OC(F)F)cc3)c3[n+]2CCCCC3)c1	-36	67*	4	11	-13
CCN(CC)c1ccc(/C=C/c2nc3ccccc3s2)cc1	86*	x	95*	x	94*
C(=N\Nc1nc2ccccc2s1)/c1ccc2c(c1)OCO2	67*	-2	89*	-238	55*
Cn1cc(/C=C2\SC(=O)N(c3ccc(O)cc3)C2=O)c2ccccc21	64*	-96	1	9	-11
OCC(CO)c1cnnc2ccccc12	x	1	x	7	x
SMILES	SENP6 block	SENP1 inh	SENP7 inh	SENP8 block-1	SENP8 block-2
O=C(Cc1cccs1)Nc1nc2c(s1)CCCC2	26	0	-2	0	-15
O=C(Nc1cccc(-c2ccc(N3CCOCC3)nn2)c1)c1ccc(Cl)cc1	-2	2	29	-9	-13
C#CCn1cc(C=C2C(=O)c3ccccc3C2=O)c2ccccc21	x	-20	x	38*	x
COc1ccc(CNc2nc3ccccc3n2C)c(OC)c1	40	2	61*	5	60*
O=C(/C=C/c1ccc(Cl)cc1Cl)Nc1ccncc1	78*	0	43	15	56*
Cc1ccc(Cc2c(-c3ccc(F)cc3)nc3c(C)cc(Br)cn23)cc1	x	40*	x	-3	x
CC(=O)NC1=C(Nc2ccc(N(C)C)cc2)C(=O)c2ccccc2C1=O	38	3	5	44*	14
Cc1cccc(C)c1NC(=O)N1CCC(C(=O)c2ccc(F)cc2)CC1	-20	0	0	5	-14
Nc1ccc(C#Cc2ccc3sc4ccccc4c(=O)c3c2)cc1	38	-3	11	-35	2
COc1ccccc1/C=C/c1nc2ccccc2c(=O)o1	x	-2	x	-165	x
Cn1ncc(Cl)c1C(=O)Nc1nc2ccc(Cl)cc2s1	98*	2	98*	-56	-5
Cc1cnc(C(=O)OCC(=O)NC2CCCCCCC2)cn1	-5	3	5	16	0
O=C(COc1ccccc1)Nc1ccc(-c2nnc(-c3ccco3)o2)cc1	2	-2	-15	-453	-16
COc1cc([N+](=O)[O-])cc(/C=N/NC(=O)C(C)Nc2ccccc2C)c1O (centres undefined)	3	-4	-8	41*	1
COc1ccc(N/N=C(\C=N\O)C(=O)c2ccc(OC)cc2)cc1	-26	5	5	44*	-3
CC1(C)Cc2c(sc(NC(=O)C(=O)N3CCCC3)c2C(=O)O)CO1	4	1	15	22	-7
Brc1ccc(NC2=Nc3ccccc3CC2)cc1	-19	0	45	0	34
COc1cc(/C=C2\SC(=S)N(NS(=O)(=O)c3ccccc3)C2=O)ccc1O	8	75*	-8	48*	-8
Cc1ccc(S(=O)(=O)N2C[C@H]3C(=O)C[C@@H](c4ccccc4)N(S(=O)(=O)c4ccccc4[N+](=O)[O-])[C@H]3C[C@H]2c2ccccc2)cc1	x	4	x	20	x
Cc1ccc(S(=O)(=O)n2c(N)nc3ccccc32)cc1	-6	0	0	22	0
Cc1ccc(NC(=O)COc2ccccc2C(N)=O)cc1S(=O)(=O)N1CCCCCC1	-14	2	-8	2	-11
Cc1cccc2cc3c(N)c(C(=O)Nc4ccc(N5CCOCC5)cc4)sc3nc12	-13	65*	1	27	4
CC1=C(C(=O)c2ccccc2)C(c2ccc(N3CCOCC3)cc2)NC(=O)N1 (centres undefined)	-17	74*	1	-1	-2
COc1cc(=O)n(C)c2ccccc12	-19	3	0	1	-11
Nc1nc2c(s1)CCc1c-2cnn1-c1ccccc1	62*	-10	35	-493	43
COc1ccc(/C=C/CN2CCC(C(=O)NC(c3ccc(F)cc3)c3ccc4ccccc4n3)CC2)cc1 (centres undefined)	x	0	x	7	x
COC(CNC(=O)C(=O)NCC1CCCN1S(=O)(=O)c1cccs1)OC (centres undefined)	-12	-3	-8	2	-14
Cc1ccc(N=Nc2c(N)[nH]n3c(=O)cc(-c4ccccc4)nc23)cc1	1	3	2	74*	4
Cn1cc(/C=C2\SC(=S)N(NC(=O)c3ccccc3Cl)C2=O)c2ccccc21	x	-27	x	44*	x

High-throughput results: PubChem, Sanford-Burnham Center for Chemical Genomics
